ChEMBL document CHEMBL4152390, “Discovery of the First-in-Class Dual Histone Deacetylase-Proteasome Inhibitor” (J Med Chem, 2018)
The source made the active and inactive calls. No cut-off for these calls is given here.

How the values were obtained:
[1] = target: T1, Proteasome Macropain subunit MB1 (Homo sapiens, UniProt P28074); experiment: Inhibition of chymotrypsin-like activity of 20S proteasome in human HL60 cells using Suc-LLVY aminoluciferin as substrate after 2 hrs by proteasome-Glo assay; format: cell-based
T1 sequence (P28074 whole entry): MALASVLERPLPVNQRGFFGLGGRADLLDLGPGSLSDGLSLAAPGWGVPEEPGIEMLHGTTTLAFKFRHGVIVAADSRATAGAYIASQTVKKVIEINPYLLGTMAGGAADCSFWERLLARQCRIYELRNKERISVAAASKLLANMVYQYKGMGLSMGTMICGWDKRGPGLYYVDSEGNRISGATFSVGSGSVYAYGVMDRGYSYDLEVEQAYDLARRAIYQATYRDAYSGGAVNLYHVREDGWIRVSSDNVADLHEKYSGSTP

[2] = Cytotoxicity against human BCP-ALL cells derived from patient 4 after 72 hrs by CellTiter-Glo luminescent cell viability assay; format: functional, cell-based
SEM cells [3] = experiment: Induction of early differentiation of human SEM cells assessed as increase in CD14 expression at IC50 to 2 times IC50 after 72 hrs by FACS analysis; format: functional, cell-based
Summary of the method: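 Surface CD11b and CD14 measured by FACS using fluorochrome-coupled monoclonal antibodies with matched isotype controls, after treatment in liquid medium.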

SEM cells [4] = experiment: Inhibition of HDAC6/chymotrypsin-like activity of 20S proteasome in human SEM cells assessed as increase in phosphorylated JNK protein expression at 0.1 to 10 uM after 18 hrs by Western blot assay; format: cell-based
Summary of the method: (§1)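 Cells treated 18 h at indicated concentrations; lysates analysed by western blot for heat shock (Grp94, HSP70, HSP40, HSP27), UPR (BIP, ATF4, ATF6, pJNK) and autophagy (LC3B, p62) proteins.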

[5] = target: T2, Proteasome component C5 (Homo sapiens) (UniProt P20618); experiment: Inhibition of caspase-like activity of 20S proteasome in human SEM cells at 4 nM to 25 uM using Z-nLPnLD-aminoluciferin as substrate after 2 hrs by proteasome-Glo assay; format: cell-based
T2 sequence (whole entry): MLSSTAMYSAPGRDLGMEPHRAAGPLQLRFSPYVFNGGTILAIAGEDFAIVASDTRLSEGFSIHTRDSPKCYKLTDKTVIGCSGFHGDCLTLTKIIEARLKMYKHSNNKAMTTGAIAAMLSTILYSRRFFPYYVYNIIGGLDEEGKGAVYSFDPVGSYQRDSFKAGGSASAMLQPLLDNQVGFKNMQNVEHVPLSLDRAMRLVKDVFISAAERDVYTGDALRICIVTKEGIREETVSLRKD

SEM cells [6] = experiment: Inhibition of HDAC6/chymotrypsin-like activity of 20S proteasome in human SEM cells assessed as decrease in aggresome accumulation at IC50 to 2 times IC50 after 18 hrs by fluorescence microscopic method; format: cell-based
Summary of the method: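 Cells treated 18 h, then stained with a proteostat aggresome dye plus DNA stain. Imaged by fluorescence microscopy (63X objective) or analysed by FACS, with aggresome propensity factor from relative mean fluorescence intensity.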

SUP-B15 = experiment: Inhibition of HDAC6/chymotrypsin-like activity of 20S proteasome in imatinib-resistant human SUP-B15 cells assessed as increase in cleaved PARP expression at 0.1 to 10 uM after 24 hrs by immunoblot assay; format: cell-based
Summary of the method: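 Cells exposed for 24 h at indicated concentrations; lysates immunoblotted for acetyl-α-tubulin, acetyl-histone H3, PARP, with GAPDH as loading control.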

SEM cells [7] = experiment: Antiproliferative activity against human SEM cells at IC50 to 2 times IC50 after 24 to 72 hrs by trypan exclusion method; format: functional, cell-based
SEM cells [8] = experiment: Induction of apoptosis in human SEM cells assessed as increase in caspase 3/7 activity at IC50 after 48 hrs by glo assay relative to control; format: functional
Summary of the method: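 Cells treated at IC50 or 2x IC50 for 48 h; caspase-3/7 activity read by luminescence after cleavage of a DEVD-containing luminogenic substrate.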

SEM cells [9] = experiment: Inhibition of HDAC6/chymotrypsin-like activity of 20S proteasome in human SEM cells assessed as increase in Grp94 protein expression at 0.1 to 10 uM after 18 hrs by Western blot assay; format: cell-based; summary of the method: as §1
SEM cells [10] = experiment: Inhibition of HDAC6/chymotrypsin-like activity of 20S proteasome in human SEM cells assessed as increase in ATF4 protein expression at 0.1 to 10 uM after 18 hrs by Western blot assay; format: cell-based; summary of the method: as §1
SEM cells [11] = experiment: Inhibition of HDAC6/chymotrypsin-like activity of 20S proteasome in human SEM cells assessed as increase in p62 protein expression at 0.1 to 10 uM after 18 hrs by Western blot assay; format: cell-based; summary of the method: as §1
Histone deacetylase 1 = Histone deacetylase 1 (Homo sapiens, UniProt Q13547); experiment: Inhibition of C-terminal FLAG-His-tagged full length recombinant human HDAC1 expressed in Sf21 insect cells using RHKK(Ac)AMC as substrate by fluorescence-based assay
SEM cells [12] = experiment: Induction of apoptosis in human SEM cells at IC50 to 2 times IC50 after 48 hrs by annexin V/propidium iodide staining-based FACS analysis relative to control; format: functional
Summary of the method: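 After 48 h treatment at IC50 or 2x IC50, cells double-stained with annexin V and PI and analysed by FACS. Cells scored as living, early apoptotic (annexin V+), late apoptotic (both+) or necrotic (PI+).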

SEM cells [13] = experiment: Inhibition of HDAC6/chymotrypsin-like activity of 20S proteasome in human SEM cells assessed as increase in HSP40 protein expression at 0.1 to 10 uM after 18 hrs by Western blot assay; format: cell-based; summary of the method: as §1
[14] = Cytotoxicity against human BCP-ALL cells derived from patient 3 after 72 hrs by CellTiter-Glo luminescent cell viability assay; format: functional, cell-based
SEM cells [15] = experiment: Inhibition of HDAC6/chymotrypsin-like activity of 20S proteasome in human SEM cells assessed as increase in HSP70 protein expression at 0.1 to 10 uM after 18 hrs by Western blot assay; format: cell-based; summary of the method: as §1
SEM cells [16] = experiment: Cell cycle arrest in human SEM cells assessed as accumulation at S phase after 48 hrs by propidium iodide staining-based FACS analysis; format: functional
[17] = Cytotoxicity against human BCP-ALL cells derived from patient 2 after 72 hrs by CellTiter-Glo luminescent cell viability assay; format: functional, cell-based
Summary of the method: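 Compounds dispensed digitally at increasing concentrations, 50 nM–25 μM; viability read by CellTiter-Glo luminescence after 72 h. Raw data normalized to controls, IC50 from sigmoid dose curve by non-linear regression. Patient samples: primary cells from newly diagnosed or relapsed patients, cultured in stem cell expansion or mononuclear cell medium.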

Sequence of Histone deacetylase 1 (Q13547 whole entry): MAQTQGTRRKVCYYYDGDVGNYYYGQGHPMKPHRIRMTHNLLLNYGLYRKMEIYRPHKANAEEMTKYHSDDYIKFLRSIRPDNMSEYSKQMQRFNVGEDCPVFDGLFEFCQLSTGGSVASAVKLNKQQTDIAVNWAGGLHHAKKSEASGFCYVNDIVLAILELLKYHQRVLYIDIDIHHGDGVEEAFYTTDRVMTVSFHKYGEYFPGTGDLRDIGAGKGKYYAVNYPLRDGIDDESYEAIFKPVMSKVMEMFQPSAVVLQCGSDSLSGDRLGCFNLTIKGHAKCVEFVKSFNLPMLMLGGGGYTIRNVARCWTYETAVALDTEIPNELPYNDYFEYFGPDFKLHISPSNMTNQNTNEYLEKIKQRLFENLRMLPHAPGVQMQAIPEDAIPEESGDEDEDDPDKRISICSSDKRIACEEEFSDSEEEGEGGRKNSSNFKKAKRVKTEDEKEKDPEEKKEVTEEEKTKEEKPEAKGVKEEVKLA

C[C@H](NC(=O)[C@H](CC(=O)NCC(C)(C)C)NC(=O)c1ccc(C(=O)NO)cc1)C(=O)NCc1ccccc1
IC50 [1]: 260 nM | IC50 [2]: 1510 nM | Activity (SEM cells [3]): Active | inhibition (SEM cells [4]): Active | inhibition [5]: inactive | inhibition (SEM cells [6]): Active | inhibition (SUP-B15): Active | Activity (SEM cells [7]): Active | fold change (FC) (SEM cells [8]): 6 | inhibition (SEM cells [9]): Active | inhibition (SEM cells [10]): Active | inhibition (SEM cells [11]): Active | IC50 (Histone deacetylase 1): 6900 nM | fold change (FC) (SEM cells [12]): 5 | inhibition (SEM cells [13]): Active | IC50 [14]: 5230 nM | inhibition (SEM cells [15]): Active | Activity (SEM cells [16]): Dose-dependent effect | IC50 [17]: 1840 nM
